# Measured values as given in ChEMBL document CHEMBL1152467, “Pharmacokinetics and pharmacodynamics of piperaquine in a murine malaria model” (Antimicrob Agents Chemother, 2008).
# Active and inactive are the calls of the source. The calls are words filed in the database; no cut-off is given here.
# Legend:
# Plasmodium berghei [1] = assay: Antiparasitic activity as reduced parasitaemia after 36 hrs against Plasmodium berghei ANKA infected Swiss mice (Mus musculus) at 30 mg/kg intraperitoneal dosed 64 hrs post infection; assay type: functional
# In short: (§1)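 Male Swiss mice were infected i.p. with 10^7 P. berghei ANKA-parasitized erythrocytes. At 64 h (3-5% parasitemia) they received a single i.p. dose of piperaquine phosphate suspension: 300, 900 or 2,700 μg in 100 μl (about 10, 30, 90 mg/kg). Parasitemia came from May-Grünwald Giemsa tail-blood thin films, counting 30-100 fields (detection limit about 0.002%). Groups had 13-14 mice; controls had 8.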
# Plasmodium berghei [2] = assay: Antiparasitic activity as parasitaemia against Plasmodium berghei ANKA infected Swiss mice (Mus musculus) at 30 mg/kg intraperitoneal dose 64 hrs post infection; assay type: functional; in short: as §1
# Plasmodium berghei [3] = assay: Antiparasitic activity as reduced parasitaemia against Plasmodium berghei ANKA infected Swiss mice (Mus musculus) at 30 mg/kg intraperitoneal dose 64 hrs post infection; assay type: functional, organism-based; parameters: dose 30 mg/kg; in short: as §1
# Plasmodium berghei [4] = assay: Antiparasitic activity as reduced parasitaemia at day 3 against Plasmodium berghei ANKA infected Swiss mice (Mus musculus) at 30 mg/kg intraperitoneal dose 64 hrs post infection; assay type: functional, organism-based; parameters: dose 30 mg/kg; in short: as §1
# Plasmodium berghei [5] = assay: Antiparasitic activity as reduced parasitaemia against Plasmodium berghei ANKA infected Swiss mice (Mus musculus) at 10 mg/kg intraperitoneal dose 64 hrs post infection; assay type: functional, organism-based; parameters: dose 10 mg/kg; in short: as §1
# Plasmodium berghei [6] = assay: Antiparasitic activity as reduced parasitaemia after 24 hrs against Plasmodium berghei ANKA infected Swiss mice (Mus musculus) at 30 mg/kg intraperitoneal dose 64 hrs post infection; assay type: functional, organism-based; parameters: dose 30 mg/kg; in short: as §1
# Plasmodium berghei [7] = assay: Antiparasitic activity as reduced parasitaemia against Plasmodium berghei ANKA infected Swiss mice (Mus musculus) at 90 mg/kg intraperitoneal dose 64 hrs post infection; assay type: functional, organism-based; parameters: dose 90 mg/kg; in short: as §1
# [8] = Initial half life in healthy Swiss mouse at 90 mg/kg, ip by two compartment model assay; assay type: ADME, organism-based; parameters: dose 90 mg/kg, route intraperitoneal; conditions: in vivo, read-out: alphat1/2 (converted)
# In short: (§2)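 Uninfected male Swiss mice (6 weeks old) received a single i.p. dose of 2,700 μg piperaquine phosphate suspension (about 90 mg/kg). Cardiac-puncture blood was collected under pentobarbitone from n = 5 per time, 0 h to 25 days. Lithium heparin plasma was assayed by HPLC and normalized to a 90 mg/kg dose. Mean profiles were analysed noncompartmentally and by a two-compartment model (1/y2 weighting).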
# [9] = Terminal half life in Swiss mice (Mus musculus) infected with Plasmodium berghei ANKA at 90 mg/kg, intraperitoneally by two compartment model assay; assay type: ADME, organism-based; parameters: dose 90 mg/kg, route intraperitoneal; conditions: in vivo, ip, read-out: beta t1/2 (converted)
# In short: (§3)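 P. berghei ANKA-infected male Swiss mice (10^7 parasitized erythrocytes i.p.) got one i.p. dose of 2,700 μg piperaquine phosphate (about 90 mg/kg) in glycerol/phosphate buffer/polysorbate 80 suspension, 64 h post-inoculation. Cardiac blood was drawn from 5 mice per time point, 0 h to […]. Plasma piperaquine was measured by HPLC, with concentrations normalized to 90 mg/kg. Noncompartmental and two-compartment fits (1/y2 weighting) used group means.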
# [10] = AUC in Swiss mice (Mus musculus) infected with Plasmodium berghei ANKA at 90 mg/kg, intraperitoneally administered 64 hrs after infection; assay type: ADME, organism-based; parameters: dose 90 mg/kg, route intraperitoneal; conditions: plasma, ip; in short: as §3
# [11] = Plasma concentration in Swiss mice (Mus musculus) infected with Plasmodium berghei ANKA at 90 mg/kg, intraperitoneally administered 64 hrs after infection measured after 36 hrs; assay type: ADME, organism-based; parameters: dose 90 mg/kg, route intraperitoneal; conditions: ip; in short: as §3
# [12] = Apparent clearance in Swiss mice (Mus musculus) infected with Plasmodium berghei ANKA at 90 mg/kg, intraperitoneally administered 64 hrs after infection; assay type: ADME, organism-based; parameters: dose 90 mg/kg, route intraperitoneal; conditions: in vivo, ip; in short: as §3
# [13] = Plasma concentration in Swiss mice (Mus musculus) infected with Plasmodium berghei ANKA at 90 mg/kg, intraperitoneally administered 64 hrs after infection measured after 60 days; assay type: ADME, organism-based; parameters: dose 90 mg/kg, route intraperitoneal; conditions: ip; in short: as §3
# [14] = Terminal half life in human children; assay type: ADME, organism-based; conditions: in vivo, read-out: beta t1/2 (converted)
# [15] = Toxicity in mouse; assay type: organism-based; conditions: in vivo
# Plasmodium berghei [16] = assay: Antiparasitic activity as parasitaemia after 36 hrs against Plasmodium berghei ANKA infected Swiss mice (Mus musculus) at 90 mg/kg intraperitoneal dose 64 hrs post infection; assay type: functional; in short: as §1
# Plasmodium berghei [17] = assay: Antiparasitic activity as survival at day 30 against Plasmodium berghei ANKA infected Swiss mice (Mus musculus) at 10 mg/kg intraperitoneal dose 64 hrs post infection; assay type: functional
# In short: (§4)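 Male Swiss mice (5–6 weeks) inoculated i.p. with 10^7 P. berghei ANKA-parasitized erythrocytes. At 64 h (3–5% parasitemia), each received a single i.p. 100 μl PQP suspension in 50% glycerol, 30% phosphate buffer (pH 7.1) and 20% polysorbate 80. Parasitemia was followed on tail-vein Giemsa smears. Mice were euthanized at >40% parasitemia or >10% weight loss within 24 h. Groups of 14 treated, 8 controls.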
# Plasmodium berghei [18] = assay: Antimalarial activity against chloroquine-sensitive Plasmodium berghei by Peters 4 day test; conditions: 96 h
# [19] = Apparent clearance in healthy Swiss mouse at 90 mg/kg, ip; assay type: ADME, organism-based; parameters: dose 90 mg/kg, route intraperitoneal; conditions: in vivo; in short: as §2
# [20] = Half life in Swiss mice (Mus musculus) infected with Plasmodium berghei ANKA at 90 mg/kg, intraperitoneally administered 64 hrs after infection; assay type: ADME, organism-based; parameters: dose 90 mg/kg, route intraperitoneal; conditions: in vivo, ip; in short: as §3
# Mus musculus [21] = assay: Apparent volume of distribution in healthy Swiss mouse at 90 mg/kg, ip; assay type: ADME, organism-based; parameters: dose 90 mg/kg, route intraperitoneal; conditions: in vivo; in short: as §2
# [22] = Terminal half life in healthy Swiss mouse at 90 mg/kg, ip by two compartment model assay; assay type: ADME, organism-based; parameters: dose 90 mg/kg, route intraperitoneal; conditions: in vivo, read-out: beta t1/2 (converted); in short: as §2
# [23] = Plasma concentration in Swiss mice (Mus musculus) infected with Plasmodium berghei ANKA at 90 mg/kg, intraperitoneally administered 64 hrs after infection measured after 2 hrs; assay type: ADME, organism-based; parameters: dose 90 mg/kg, route intraperitoneal; conditions: ip; in short: as §3
# [24] = Plasma concentration in Swiss mice (Mus musculus) infected with Plasmodium berghei ANKA at 90 mg/kg, intraperitoneally administered 64 hrs after infection measured after 30 days; assay type: ADME, organism-based; parameters: dose 90 mg/kg, route intraperitoneal; conditions: ip; in short: as §3
# [25] = Half life in healthy Swiss mouse at 90 mg/kg, ip; assay type: ADME, organism-based; parameters: dose 90 mg/kg, route intraperitoneal; conditions: in vivo; in short: as §2
# Mus musculus [26] = assay: Plasma concentration in Swiss mice (Mus musculus) infected with Plasmodium berghei ANKA at 90 mg/kg, intraperitoneally administered 64 hrs after infection measured after 2 to 7 days; assay type: ADME, organism-based; parameters: dose 90 mg/kg, route intraperitoneal; conditions: in vivo, ip; in short: as §3
# Plasmodium berghei [27] = assay: Antiparasitic activity as survival at day 30 against Plasmodium berghei ANKA infected Swiss mice (Mus musculus) at 20-30 mg/kg intraperitoneal dose 64 hrs post infection; assay type: functional
# [28] = Terminal half life in adult human; assay type: ADME, organism-based; conditions: in vivo, read-out: beta t1/2 (converted)
# [29] = Initial half life in Swiss mice (Mus musculus) infected with Plasmodium berghei ANKA at 90 mg/kg, intraperitoneally by two compartment model assay; assay type: ADME, organism-based; parameters: dose 90 mg/kg, route intraperitoneal; conditions: in vivo, ip, read-out: alphat1/2 (converted); in short: as §3
# [30] = AUC in healthy Swiss mouse at 90 mg/kg, ip; assay type: ADME, organism-based; parameters: dose 90 mg/kg, route intraperitoneal; conditions: plasma; in short: as §2
# Plasmodium berghei [31] = assay: Antiparasitic activity as survival at day 30 against Plasmodium berghei ANKA infected Swiss mice (Mus musculus) at 30 mg/kg intraperitoneal dose 64 hrs post infection; assay type: functional; in short: as §4
# Mus musculus [32] = assay: Apparent volume of distribution in Swiss mice (Mus musculus) infected with Plasmodium berghei ANKA at 90 mg/kg, intraperitoneally administered 64 hrs after infection; assay type: ADME, organism-based; parameters: dose 90 mg/kg, route intraperitoneal; conditions: in vivo, ip; in short: as §3
# Plasmodium berghei [33] = assay: Antiparasitic activity as mean parasitaemia after 22 days against Plasmodium berghei ANKA infected Swiss mice (Mus musculus) at 30 mg/kg intraperitoneal dose 64 hrs post infection; assay type: functional; in short: as §1
# Plasmodium berghei [34] = assay: Antiparasitic activity as reduced parasitaemia at day 22-30 against Plasmodium berghei ANKA infected Swiss mice (Mus musculus) at 30 mg/kg intraperitoneal dose 64 hrs post infection; assay type: functional; parameters: scale not given: the % may be the effect or the level left; in short: as §1
# Plasmodium berghei [35] = assay: Antiparasitic activity as median survival time after 30 days against Plasmodium berghei ANKA infected Swiss mice (Mus musculus) at 30 mg/kg intraperitoneal dose 64 hrs post infection; assay type: functional; in short: as §4
# Plasmodium berghei [36] = assay: Antiparasitic activity as parasitaemia at day 16 against Plasmodium berghei ANKA infected Swiss mice (Mus musculus) at 90 mg/kg intraperitoneal dose 64 hrs post infection; assay type: functional; in short: as §1
# Plasmodium berghei [37] = assay: Antiparasitic activity as parasitaemia against Plasmodium berghei ANKA infected Swiss mice (Mus musculus) at 10 mg/kg intraperitoneal dose 64 hrs post infection; assay type: functional; in short: as §1
# Plasmodium berghei [38] = assay: Antiparasitic activity as reduced parasitaemia after 36 hrs against Plasmodium berghei ANKA infected Swiss mice (Mus musculus) at 10 mg/kg intraperitoneal dosed 64 hrs post infection; assay type: functional
# In short: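 Male Swiss mice (5–6 weeks) infected i.p. with 10^7 P. berghei ANKA-parasitized erythrocytes from BALB/c donor blood diluted in citrate-phosphate-dextrose. Single i.p. dose given at 64 h, suspended in 50% glycerol/30% phosphate buffer pH 7.1/20% polysorbate 80, 100 µl. n = 14; vehicle controls n = 8. Parasitemia counted on methanol-fixed, May-Grünwald Giemsa tail-vein smears, expressed as fold decline from predose level.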
# Plasmodium berghei [39] = assay: Antiparasitic activity as parasitaemia at day 60 against Plasmodium berghei ANKA infected Swiss mice (Mus musculus) at 90 mg/kg intraperitoneal dose 64 hrs post infection; assay type: functional; in short: as §1
# Plasmodium berghei [40] = assay: Antiparasitic activity as median survival time against Plasmodium berghei ANKA infected Swiss mice (Mus musculus) at 10 mg/kg intraperitoneal dose 64 hrs post infection; assay type: functional; in short: as §4
# Plasmodium berghei [41] = assay: Antiparasitic activity as peripheral parasitaemia 2 weeks after day 60 reinfection against Plasmodium berghei ANKA infected Swiss mice (Mus musculus) at 90 mg/kg intraperitoneal dose 64 hrs post infection; assay type: functional
# In short: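 Swiss mice given a single i.p. 90 mg/kg piperaquine phosphate 64 h after P. berghei ANKA infection were reinoculated i.p. with 10^7 parasitized erythrocytes on day 60. Age-matched previously uninfected mice (untreated, vehicle, or drug on day 0) were inoculated alongside. Parasitemia was read daily from Giemsa-stained tail-blood films for 2 weeks.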
# Plasmodium berghei [42] = assay: Antiparasitic activity as parasitaemia after 4 days against Plasmodium berghei ANKA infected Swiss mice (Mus musculus) at 90 mg/kg intraperitoneal dose; assay type: functional; in short: as §1
structure (smiles),measurement,setting,value
C[C@H]1[C@@H](O)O[C@@H]2O[C@@]3(C)CC[C@H]4[C@H](C)CC[C@@H]1[C@@]24OO3 [ARTENIMOL],fold change (FC),Plasmodium berghei [1],11.9
same,Activity,Plasmodium berghei [2],4.6%
Clc1ccc2c(N3CCN(CCCN4CCN(c5ccnc6cc(Cl)ccc56)CC4)CC3)ccnc2c1,Activity,Plasmodium berghei [3],Active
same,Activity,Plasmodium berghei [4],Active
same,Activity,Plasmodium berghei [5],Active
same,Activity,Plasmodium berghei [6],Active
same,Activity,Plasmodium berghei [7],Active
Clc1ccc2c(N3CCN(CCCN4CCN(c5ccnc6cc(Cl)ccc56)CC4)CC3)ccnc2c1 [PIPERAQUINE],half-life,[8],0.59 days
same,half-life,[9],15.4 days
same,AUC at 64 h,[10],27300 ng·h/mL
same,concentration at 36 h,[11],45 ng/mL
same,CL/F,[12],31.7 mL/min/kg
same,concentration at 1440 h,[13],3 ng/mL
same,half-life,[14],14 days
same,LD50,[15],1100 mg/kg
same,Activity,Plasmodium berghei [16],0.002%
same,Activity,Plasmodium berghei [17],0%
same,ED50,Plasmodium berghei [18],4.5 mg/kg
same,CL/F,[19],25.8 mL/min/kg
same,half-life,[20],16.1 days
same,Vd,Mus musculus [21],956 L/kg
same,half-life,[22],20.7 days
same,concentration at 2 h,[23],250 ng/mL
same,concentration at 720 h,[24],> 10 ng/mL
same,half-life,[25],17.8 days
same,Cp,Mus musculus [26],20 ng/mL
same,Activity,Plasmodium berghei [27],50%
same,half-life,[28],23 days
same,half-life,[29],0.35 days
same,AUC,[30],33500 ng·h/mL
same,Activity,Plasmodium berghei [31],70%
same,Vd,Mus musculus [32],1059 L/kg
Clc1ccc2c(N3CCN(CCCN4CCN(c5ccnc6cc(Cl)ccc56)CC4)CC3)ccnc2c1.O=P(O)(O)O [PIPERAQUINE PHOSPHATE],Activity,Plasmodium berghei [33],11%
same,Activity,Plasmodium berghei [34],0.1%
same,Activity,Plasmodium berghei [35],54 days
same,Activity,Plasmodium berghei [36],1.8%
same,Activity,Plasmodium berghei [37],1.5%
same,fold change (FC),Plasmodium berghei [38],12.8
same,Activity,Plasmodium berghei [39],< 0.1%
same,Activity,Plasmodium berghei [40],10 days
same,Activity,Plasmodium berghei [41],<1%
same,Activity,Plasmodium berghei [42],>10%
